Reference: PMC4944921 (Drug Design, Development and Therapy, 2016)

Key:
[1] = tested on: TJ proteins (occludin, claudin-1, F-actin) in Calu-3 cells; assay: Immunofluorescence microscopy of tight junction proteins in Calu-3 cells; type: cell-based, human; conditions: 3 hours treatment, vs control group
How it was run: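 Calu-3 monolayers on collagen-coated 0.4 μm PET Transwell membranes were exposed to test compounds in medium for 3 h. Cells were fixed in cold 4% paraformaldehyde for 30 min and blocked with goat serum for 1 h. Anti-occludin or anti-claudin-1 (1:100, 4°C overnight) was detected with TRITC anti-rabbit or FITC anti-mouse IgG. F-actin was stained with phalloidin (1:150, RT, 30 min) and nuclei with DAPI. Relative AOD = (IntDen/Area) as % of control; three experiments; Dunnett test.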

Calu-3 cells [2] = assay: MTT cytotoxicity assay in Calu-3 cells; type: cell-based, human; conditions: comparison of the three compounds
How it was run: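 Calu-3 cells were seeded at 1×10^5 cells/mL in 96-well plates and grown for 48 h at 37°C in 5% CO2. They were then exposed to test compounds at various concentrations for 48 h. MTT (5 mg/mL stock in PBS) was added for 4 h at 37°C, formazan was dissolved in DMSO, and A490 was read. Viability (%) = (Asample−Ablank)/(Acontrol−Ablank)×100, from the mean of five measurements.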

[3] = tested on: abdominal skin of Rana catesbeiana; conditions: menthol 5 mg/mL with puerarin, compared with puerarin alone group; cited from earlier work
[4] = Puerarin bidirectional transport across Calu-3 cell monolayers; type: in vitro ADME, human; conditions: human
How it was run: (§1)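 Calu-3 cells (passages 5–10) were grown on collagen-coated PET Transwells, switched to air-interface culture from day 5 and used once TEER exceeded 500 Ω cm2. Monolayers were HBSS-washed and equilibrated for 30 min at 37°C. Drug was placed apically (A→B) or basolaterally (B→A), with shaking at 37°C. Receiver samples were taken at 30–180 min for HPLC-UV at 250 nm (C18; methanol:1% acetate 37:63). Papp was normalised to donor concentration and membrane area; ER = Papp(B→A)/Papp(A→B); n=3.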

Calu-3 cell monolayer = assay: as above; type: in vitro ADME, human
How it was run: as §1

Calu-3 cells [5] = assay: TEER change of Calu-3 monolayers after exposure to compounds; type: cell-based, human; conditions: A→B and B→A, 30-180 minutes, vs control group
How it was run: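 Monolayers with TEER above 500 Ω cm2 received drug solution on the apical side (HBSS basolateral) or on the basolateral side (HBSS apical). Untreated monolayers served as control. TEER was read with chopstick electrodes and an epithelial volt–ohm meter at 30, 60, 90, 120, 150 and 180 min. Values are expressed relative to pre-experiment TEER (100%) and compared with control by one-way ANOVA and Dunnett test (P<0.05); three experiments, mean ± SD.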

[6] = cited from earlier work

## C[C@@]12C[C@@]3(O)O[C@@H](O1)[C@]1(COC(=O)c4ccccc4)[C@H]3C[C@@]12O[C@@H]1O[C@H](CO)[C@@H](O)[C@H](O)[C@H]1O [paeoniflorin]
[1]
  relative AOD of occludin, claudin-1, and F-actin: did not significantly differ

## CC1CCC(C(C)C)C(O)C1 (centres unmarked) [menthol]
Calu-3 cells [2]
  relative toxicity to Calu-3 cells: most toxic
[1]
  relative AOD of occludin, claudin-1, and F-actin: decreased significantly
[3]
  Papp value of puerarin: significantly higher

## O=c1c(-c2ccc(O)cc2)coc2c([C@@H]3O[C@H](CO)[C@@H](O)[C@H](O)[C@H]3O)c(O)ccc12 [puerarin]
Calu-3 cells [2]
  relative toxicity to Calu-3 cells: safer and less irritating than paeoniflorin
[4]
  Papp at 180 min: < 1.5 ×10⁻⁶ cm/s
[4]; ER (B→A/A→B), puerarin 30 μg/mL alone
  efflux ratio at 180 min, 30 μg/mL: 0.963 ± 0.065
[4]; ER (B→A/A→B), puerarin 60 μg/mL alone
  efflux ratio at 180 min, 60 μg/mL: 1.01 ± 0.032
[4]; Papp (A→B), puerarin 30 μg/mL alone
  Papp A→B at 180 min, 30 μg/mL: 1.22 ± 0.027 ×10⁻⁶ cm/s
[4]; Papp (A→B), puerarin 60 μg/mL + menthol 15 μg/mL
  Papp A→B at 180 min, 60 μg/mL: 1.28 ± 0.084 ×10⁻⁶ cm/s
[4]; Papp (A→B), puerarin 60 μg/mL + menthol 30 μg/mL
  Papp A→B at 180 min, 60 μg/mL: 1.64 ± 0.058 ×10⁻⁶ cm/s
[4]; Papp (A→B), puerarin 60 μg/mL + menthol 60 μg/mL
  Papp A→B at 180 min, 60 μg/mL: 1.79 ± 0.087 ×10⁻⁶ cm/s
[4]; Papp (A→B), puerarin 60 μg/mL + paeoniflorin 12 μg/mL
  Papp A→B at 180 min, 60 μg/mL: 1.24 ± 0.027 ×10⁻⁶ cm/s
[4]; Papp (A→B), puerarin 60 μg/mL + paeoniflorin 12 μg/mL + menthol 15 μg/mL
  Papp A→B at 180 min, 60 μg/mL: 1.3 ± 0.15 ×10⁻⁶ cm/s
[4]; Papp (A→B), puerarin 60 μg/mL + paeoniflorin 24 μg/mL
  Papp A→B at 180 min, 60 μg/mL: 1.23 ± 0.054 ×10⁻⁶ cm/s
[4]; Papp (A→B), puerarin 60 μg/mL + paeoniflorin 24 μg/mL + menthol 30 μg/mL
  Papp A→B at 180 min, 60 μg/mL: 1.56 ± 0.143 ×10⁻⁶ cm/s
[4]; Papp (A→B), puerarin 60 μg/mL + paeoniflorin 48 μg/mL
  Papp A→B at 180 min, 60 μg/mL: 1.23 ± 0.025 ×10⁻⁶ cm/s
[4]; Papp (A→B), puerarin 60 μg/mL + paeoniflorin 48 μg/mL + menthol 60 μg/mL
  Papp A→B at 180 min, 60 μg/mL: 1.96 ± 0.067 ×10⁻⁶ cm/s
[4]; Papp (A→B), puerarin 60 μg/mL alone
  Papp A→B at 180 min, 60 μg/mL: 1.23 ± 0.039 ×10⁻⁶ cm/s
[4]; Papp (A→B), puerarin 120 μg/mL alone
  Papp A→B at 180 min, 120 μg/mL: 1.24 ± 0.053 ×10⁻⁶ cm/s
[4]; Papp (A→B), puerarin alone, span over 30, 60 and 120 μg/mL
  Papp A→B at 180 min: 1.22 to 1.24 ×10⁻⁶ cm/s
[4]; Papp (B→A), puerarin 30 μg/mL alone
  Papp B→A at 180 min, 30 μg/mL: 1.17 ± 0.053 ×10⁻⁶ cm/s
[4]; Papp (B→A), puerarin 60 μg/mL + menthol 15 μg/mL
  Papp B→A at 180 min, 60 μg/mL: 1.36 ± 0.083 ×10⁻⁶ cm/s
[4]; Papp (B→A), puerarin 60 μg/mL + menthol 30 μg/mL
  Papp B→A at 180 min, 60 μg/mL: 1.8 ± 0.111 ×10⁻⁶ cm/s
[4]; Papp (B→A), puerarin 60 μg/mL + menthol 60 μg/mL
  Papp B→A at 180 min, 60 μg/mL: 2.07 ± 0.151 ×10⁻⁶ cm/s
[4]; Papp (B→A), puerarin 60 μg/mL + paeoniflorin 12 μg/mL
  Papp B→A at 180 min, 60 μg/mL: 1.24 ± 0.037 ×10⁻⁶ cm/s
[4]; Papp (B→A), puerarin 60 μg/mL + paeoniflorin 12 μg/mL + menthol 15 μg/mL
  Papp B→A at 180 min, 60 μg/mL: 1.29 ± 0.067 ×10⁻⁶ cm/s
[4]; Papp (B→A), puerarin 60 μg/mL + paeoniflorin 24 μg/mL
  Papp B→A at 180 min, 60 μg/mL: 1.25 ± 0.032 ×10⁻⁶ cm/s
[4]; Papp (B→A), puerarin 60 μg/mL + paeoniflorin 24 μg/mL + menthol 30 μg/mL
  Papp B→A at 180 min, 60 μg/mL: 1.91 ± 0.254 ×10⁻⁶ cm/s
[4]; Papp (B→A), puerarin 60 μg/mL + paeoniflorin 48 μg/mL
  Papp B→A at 180 min, 60 μg/mL: 1.29 ± 0.035 ×10⁻⁶ cm/s
[4]; Papp (B→A), puerarin 60 μg/mL + paeoniflorin 48 μg/mL + menthol 60 μg/mL
  Papp B→A at 180 min, 60 μg/mL: 2.14 ± 0.13 ×10⁻⁶ cm/s
[4]; Papp (B→A), puerarin 60 μg/mL alone
  Papp B→A at 180 min, 60 μg/mL: 1.24 ± 0.055 ×10⁻⁶ cm/s
[4]; Papp (B→A), puerarin 120 μg/mL alone
  Papp B→A at 180 min, 120 μg/mL: 1.27 ± 0.104 ×10⁻⁶ cm/s
[4]; Papp (B→A), puerarin alone, span over 30, 60 and 120 μg/mL
  Papp B→A at 180 min: 1.17 to 1.27 ×10⁻⁶ cm/s
[4]; efflux ratio (ER), puerarin alone, each concentration 30, 60, 120 μg/mL
  efflux ratio at 180 min: < 1.5
Calu-3 cell monolayer; puerarin 60 μg/mL + menthol 15 μg/mL
  ER (B→A/A→B): 1.065±0.116
Calu-3 cell monolayer; puerarin 60 μg/mL + menthol 30 μg/mL
  ER (B→A/A→B): 1.100±0.060
Calu-3 cell monolayer; puerarin 60 μg/mL + menthol 60 μg/mL
  ER (B→A/A→B): 1.157±0.088
Calu-3 cell monolayer; puerarin 60 μg/mL + paeoniflorin 12 μg/mL
  ER (B→A/A→B): 1.002±0.039
Calu-3 cell monolayer; puerarin 60 μg/mL + paeoniflorin 12 μg/mL + menthol 15 μg/mL
  ER (B→A/A→B): 0.999±0.150
Calu-3 cell monolayer; puerarin 60 μg/mL + paeoniflorin 24 μg/mL
  ER (B→A/A→B): 1.018±0.065
Calu-3 cell monolayer; puerarin 60 μg/mL + paeoniflorin 24 μg/mL + menthol 30 μg/mL
  ER (B→A/A→B): 1.228±0.157
Calu-3 cell monolayer; puerarin 60 μg/mL + paeoniflorin 48 μg/mL
  ER (B→A/A→B): 1.049±0.027
Calu-3 cell monolayer; puerarin 60 μg/mL + paeoniflorin 48 μg/mL + menthol 60 μg/mL
  ER (B→A/A→B): 1.091±0.048
Calu-3 cell monolayer; puerarin 120 μg/mL alone
  ER (B→A/A→B): 1.023±0.070
Calu-3 cell monolayer; puerarin alone, each concentration 30, 60, 120 μg/mL
  efflux ratio (ER): ~ 1
Calu-3 cells [5]
  trend of TEER change: no difference from the control group
[1]
  relative AOD of occludin, claudin-1, and F-actin: did not significantly differ
[6]; Tongqiaosanyu, caudal vein injection, rats
  AUC0−∞ (plasma): 787.99±70.44 mg⋅min⋅L^−1
[6]; Tongqiaosanyu, nasal administration, rats
  AUC0–∞ (plasma): 376.56±93.93 mg⋅min⋅L^−1
[6]; intranasal administration
  brain drug targeting index: 2.70
  brain targeting coefficient (Re): 132.25%
[6]; nasal administration
  absolute bioavailability: 47.78%
